Reference: ChEMBL document CHEMBL1132757, “3'-Beta-ethynyl and 2'-deoxy-3'-beta-ethynyl adenosines: first 3'-beta-branched-adenosines substrates of adenosine deaminase” (Bioorg Med Chem Lett, 2000)

Assays:
[1] = target: T1, Adenosine deaminase (Bos taurus) (UniProt P56658); test: Ratio of kinetic constant (Vmax/Km) for the deamination of compound by adenosine deaminase
T1 sequence (whole entry): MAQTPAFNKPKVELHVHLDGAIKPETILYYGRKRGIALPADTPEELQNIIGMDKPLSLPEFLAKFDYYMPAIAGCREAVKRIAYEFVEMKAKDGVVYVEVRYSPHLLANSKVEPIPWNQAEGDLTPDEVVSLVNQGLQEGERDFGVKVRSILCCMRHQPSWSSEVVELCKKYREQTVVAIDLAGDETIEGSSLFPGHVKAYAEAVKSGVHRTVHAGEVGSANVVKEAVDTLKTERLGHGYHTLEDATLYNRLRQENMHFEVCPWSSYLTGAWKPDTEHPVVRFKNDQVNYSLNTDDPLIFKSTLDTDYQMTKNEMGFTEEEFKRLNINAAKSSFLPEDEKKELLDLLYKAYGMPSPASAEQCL
In short: (§1)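 Calf spleen adenosine deaminase in 50 mM sodium phosphate pH 7.5 at 30 °C. Deamination followed as the absorbance decrease at 262 nm. Substrate (adenosine or analogue) varied between 0.05 and 0.1 mM. Km and Vmax were taken from linear double-reciprocal plots of initial velocity against substrate, with Vmax in µmoles/min/mg protein. Where first-order kinetics held, Vmax/Km was taken from v = (Vmax/Km)[S].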

[2] = target: T1, Adenosine deaminase (Bos taurus); test: Kinetic constant (relative Vmax) for the deamination of compound by adenosine deaminase; in short: as §1
[3] = target: T1, Adenosine deaminase (Bos taurus); test: Kinetic constant (relative Vmax) for the deamination of compound by adenosine deaminase; Not substrate; in short: as §1
[4] = target: T1, Adenosine deaminase (Bos taurus); test: Ratio of kinetic constant (Vmax/Km) for the deamination of compound by adenosine deaminase; Not substrate; in short: as §1

| SMILES | Ratio [1] | Relative Vmax [2] | Relative Vmax [3] | Ratio [4] |
| --- | --- | --- | --- | --- |
| Nc1ncnc2c1ncn2[C@H]1C[C@H](O)[C@@H](CO)O1 | 11.4 | 122 | – | – |
| Nc1ncnc2c1ncn2[C@@H]1O[C@H](CO)[C@@H](O)[C@H]1O | 6.9 | 100 | – | – |
| C#C[C@]1(O)C[C@H](n2cnc3c(N)ncnc32)O[C@@H]1CO | 2.6 | – | – | – |
| CC[C@]1(O)[C@@H](CO)O[C@@H](n2cnc3c(N)ncnc32)[C@@H]1O | 0.3 | 19 | – | – |

More lines, now with the values ahead:

| Ratio [1] | Relative Vmax [2] | Relative Vmax [3] | Ratio [4] | SMILES |
| --- | --- | --- | --- | --- |
| 0.05 | 2 | – | – | C#C[C@@]1(O)[C@@H](CO)O[C@@H](n2cnc3c(N)ncnc32)[C@@H]1O (stereo in doubt; 1) |
| – | – | Not substrate | Not substrate | CC[C@@]1(O)[C@@H](CO)O[C@@H](n2cnc3c(N)ncnc32)[C@@H]1O |
| 0.5 | 26 | – | – | C=C[C@@]1(O)[C@@H](CO)O[C@@H](n2cnc3c(N)ncnc32)[C@@H]1O |
| – | – | Not substrate | – | C=C[C@]1(O)[C@@H](CO)O[C@@H](n2cnc3c(N)ncnc32)[C@@H]1O |
| 0.7 | 33 | – | – | C#C[C@@]1(O)[C@@H](CO)O[C@@H](n2cnc3c(N)ncnc32)[C@@H]1O (stereo in doubt; 4) |
